Experimental data published in ChEMBL document CHEMBL1152496, “N-Terminal 2,3-diaminopropionic acid (Dap) peptides as efficient methylglyoxal scavengers to inhibit advanced glycation endproduct (AGE) formation” (Bioorg Med Chem, 2009).
Values belong to the compound of their own block, whether it stands above or below them. Where a SMILES comes first, the peptide text is derived from it. [ ]: non-standard residue; d: D form. dDap = NC[C@@H](N)C(=O)O; Dap = NC[C@H](N)C(=O)O

Assays:
[1] = Inhibition of alpha-dicarbonyls-induced advanced glycation end product formation assessed as protection against 100 eq. MG-induced insulin degradation at 3.75 mM after 24 hrs by RP-HPLC; set-up: scale not given: the % may be the effect or the level left; details: 3750 µM
[2] = Inhibition of alpha-dicarbonyls-induced advanced glycation end product formation assessed as protection against MG-induced loss of bovine pancreatic RNaseA enzyme activity after 48 hrs […]; assay type: physicochemical; set-up: concentration or dose not given beside the values; details: cattle
Method in brief: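 RNase A was pre-incubated with equimolar MG ± scavenger at 37 °C, pH 7.4. The glycated enzyme (10 µg/mL) was added to a methylene blue–yeast RNA solution (600 µg/mL RNA working concentration), and remaining activity was compared with control.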

[3] = Cytoprotective activity against MG-induced cytotoxicity in human EAhy926 cells assessed as viable cells at 1 mM after 48 hrs by MTT assay; details: EA.hy 926
[4] = Cytotoxicity in human EAhy926 cells assessed as viable cells at 1 mM after 48 hrs by MTT assay
[5] = Inhibition of alpha-dicarbonyls-induced advanced glycation end product formation assessed as protection against 100 eq. MG-induced insulin degradation at 3.75 mM after 24 hrs by RP-HPLC; assay type: physicochemical; set-up: scale not given: the % may be the effect or the level left; details: 3750 µM
Method in brief: (§1)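 Human insulin (34 µM) was incubated in 10 mM phosphate pH 7.4 with 0.1 M NaCl at 37 °C with MG, ± scavenger at 1.1 mol equiv relative to MG. The standard condition was MG 3.4 mM (100 equiv) with scavenger 3.75 mM for 24 h. Remaining intact insulin was quantified by C18 RP-HPLC (TFA water/acetonitrile gradient) against the insulin-alone control.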

[6] = Inhibition of alpha-dicarbonyls-induced advanced glycation end product formation assessed as protection against MG-induced insulin degradation at 3.75 mM after 2 days by RP-HPLC; assay type: physicochemical; set-up: scale not given: the % may be the effect or the level left; details: 48 h, 3750 µM
Method in brief: as §1

[7] = Inhibition of alpha-dicarbonyls-induced advanced glycation end product formation assessed as protection against MG-induced insulin degradation at 3.75 mM after 5 days by RP-HPLC; assay type: physicochemical; set-up: scale not given: the % may be the effect or the level left; details: 120 h, 3750 µM
Method in brief: as §1

[8] = Inhibition of alpha-dicarbonyls-induced advanced glycation end product formation assessed as protection against MG-induced insulin degradation at 3.75 mM after 7 days by RP-HPLC; assay type: physicochemical; set-up: scale not given: the % may be the effect or the level left; details: 168 h, 3750 µM
Method in brief: as §1

[9] = Inhibition of alpha-dicarbonyls-induced advanced glycation end product formation assessed as protection against 10 eq. MG-induced insulin degradation at 3.75 mM after 24 hrs by RP-HPLC; assay type: physicochemical; set-up: scale not given: the % may be the effect or the level left; details: 3750 µM
Method in brief: as §1

[10] = Inhibition of alpha-dicarbonyls-induced advanced glycation end product formation assessed as protection against 5 eq. MG-induced insulin degradation at 3.75 mM after 24 hrs by RP-HPLC; assay type: physicochemical; set-up: scale not given: the % may be the effect or the level left; details: 3750 µM
Method in brief: as §1

[11] = Inhibition of alpha-dicarbonyls-induced advanced glycation end product formation assessed as protection against MG-induced loss of human glyoxalase1 enzyme activity after 48 hrs […]; assay type: physicochemical; set-up: scale not given: the % may be the effect or the level left; details: 24 h; in the assay text read “24 hrs” for “48 hrs”
Method in brief: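 Human glyoxalase I was pre-incubated with equimolar MG ± scavenger. Substrate hemithioacetal was formed from 2 mM MG and 2 mM reduced glutathione in 50 mM sodium phosphate pH 6.6 (20 min, 37 °C; ~600 µM) and equilibrated 15 min. Enzyme was then added, and S-D-lactoylglutathione formation was followed at 240 nm. One unit = 1 µmol per min.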

[12] = Inhibition of alpha-dicarbonyls-induced advanced glycation end product formation assessed as protection against MG-induced chicken lysozyme degradation after 48 hrs by SDS-PAGE; assay type: physicochemical
Method in brief: (§2)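 Protein stock (10–15 mg/mL in phosphate buffer) was incubated with MG ± scavenger at 37 °C, pH 7.4, for 48 h, then stored at −20 °C until SDS–PAGE. For RNase A, MG was equimolar to protein and scavenger was 1.1 mol per mol MG.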

[13] = Mutagenic activity in Salmonella Typhimurium TA98 at 0.1 to 10 uM after 60 hrs by Ames test in presence of human S9 fraction; assay type: toxicity; details: salmonella enterica subsp. enterica serovar typhimurium, s9, 60 h
Method in brief: (§3)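 Ames assay used a mix of S. typhimurium TA7001–TA7006 and, separately, TA98. Test substance (10, 1, 0.1 µM; alone or with MG; MG alone 10 µM) was incubated ± human liver S9 at 37 °C for 90 min, then in indicator medium for 60 h. Positive controls were 2-aminoanthracene, 4-nitroquinoline N-oxide and 2-nitrofluorene; solvent was the negative control. Duplicate experiments, 48 wells per point.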

[14] = Mutagenic activity in Salmonella Typhimurium TA98 at 0.1 to 10 uM after 60 hrs by Ames test in presence of human S9 fraction and MG; assay type: toxicity; details: salmonella enterica subsp. enterica serovar typhimurium, s9, 60 h
Method in brief: as §3

[15] = Mutagenic activity in Salmonella Typhimurium at 0.1 to 10 uM after 60 hrs by Ames test in absence of human S9 fraction; assay type: toxicity; details: salmonella enterica subsp. enterica serovar typhimurium, s9, 60 h
Method in brief: as §3

[16] = Mutagenic activity in Salmonella Typhimurium at 0.1 to 10 uM after 60 hrs by Ames test in presence of human S9 fraction; assay type: toxicity; details: salmonella enterica subsp. enterica serovar typhimurium, s9, 60 h
Method in brief: as §3

[17] = Mutagenic activity in Salmonella Typhimurium at 0.1 to 10 uM after 60 hrs by Ames test in absence of human S9 fraction and in presence of MG; assay type: toxicity; details: salmonella enterica subsp. enterica serovar typhimurium, s9, 60 h
Method in brief: as §3

[18] = Inhibition of alpha-dicarbonyls-induced advanced glycation end product formation assessed as protection against MG-induced bovine pancreatic RNaseA degradation after 48 hrs by SDS-PAGE; assay type: physicochemical; details: cattle
Method in brief: as §2

[19] = Mutagenic activity in Salmonella Typhimurium TA98 at 0.1 to 10 uM after 60 hrs by Ames test in absence of human S9 fraction and in presence of MG; assay type: toxicity; details: salmonella enterica subsp. enterica serovar typhimurium, s9, 60 h
Method in brief: as §3

[20] = Inhibition of alpha-dicarbonyls-induced advanced glycation end product formation assessed as protection against MG-induced human glyoxalase1 degradation after 24 hrs by […]; assay type: physicochemical
Method in brief: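 Human glyoxalase I was incubated with MG (protein/MG 1/1) ± scavenger (1.1 or 2.2 equiv) at 37 °C, pH 7.4, for 24 h, then stored at −20 °C. Mobility shift was analysed by non-denaturing PAGE.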

[21] = Mutagenic activity in Salmonella Typhimurium at 51.7 uM after 60 hrs by Ames test in presence of human S9 fraction; details: salmonella enterica subsp. enterica serovar typhimurium, s9, 60 h
[22] = Mutagenic activity in Salmonella Typhimurium TA98 at 51.7 uM after 60 hrs by Ames test in presence of human S9 fraction; details: salmonella enterica subsp. enterica serovar typhimurium, s9, 60 h

SMILES: NC[C@H](N)C(=O)NCCC(=O)O
Activity [1]: 69%

SMILES: NCCCC[C@H](NC(=O)[C@H](N)CN)C(=O)O
viability at 1000 µM [3]: 43% | viability at 1000 µM [4]: 81%

SMILES: NC[C@@H](N)C(=O)N[C@@H](Cc1ccc(C(F)(F)F)cc1)C(=O)O
Activity [1]: 74%

SMILES: CCCC[C@H](NC(=O)[C@@H](N)CN)C(=O)O
viability at 1000 µM [3]: 74% | viability at 1000 µM [4]: 94%

SMILES: CC(C)C[C@@H](NC(=O)[C@@H](N)CN)C(=O)O
viability at 1000 µM [3]: 71% | viability at 1000 µM [4]: 87%

SMILES: NC[C@H](N)C(=O)N[C@@H](Cc1ccccc1)C(=O)O
viability at 1000 µM [3]: 67% | viability at 1000 µM [4]: 78%

SMILES: CC(C)C[C@H](NC(=O)[C@@H](N)CN)C(=O)O
viability at 1000 µM [3]: 69% | Activity [1]: 87% | Activity [11]: 96% | Activity [12]: Active | Activity [13]: Non-toxic | Activity [14]: Non-toxic | viability at 1000 µM [4]: 78% | Activity [15]: Non-toxic | Activity [16]: Non-toxic | Activity [2]: 94% | Activity [17]: Non-toxic | Activity [18]: Active | Activity [19]: Non-toxic | Activity [20]: Active

SMILES: CC(C)[C@H](NC(=O)[C@@H](N)CN)C(=O)O (H-[Dap]-Val-OH)
viability at 1000 µM [3]: 93% | Activity [1]: 71% | Activity [12]: Active | viability at 1000 µM [4]: 96% | Activity [2]: 91% | Activity [18]: Active

SMILES: C[C@@H](NC(=O)[C@H](N)CN)C(=O)O (H-[dDap]-[dA]-OH)
viability at 1000 µM [3]: 71% | Activity [1]: 71% | viability at 1000 µM [4]: 72% | Activity [2]: 87%

SMILES: NCCC(N)C(=O)O (racemic)
Activity [1]: 40%

SMILES: CC(C)(S)C(N)C(=O)O (racemic) [DL-PENICILLAMINE]
viability at 1000 µM [3]: 61% | Activity [1]: 69% | viability at 1000 µM [4]: 86%

SMILES: NCC(N)C(=O)O (single isomer, unassigned) [DIAMINOPROPANOIC ACID]
viability at 1000 µM [3]: 67% | viability at 1000 µM [4]: 81%

SMILES: Nc1ccc2cc3ccccc3cc2c1 [2-AMINOANTHRACENE]
Activity [21]: Toxic | Activity [22]: Toxic

SMILES: N=C(N)NCCC[C@H](N)C(=O)O [ARGININE]
Activity [1]: 18%

SMILES: NCCC(=O)N[C@@H](Cc1cnc[nH]1)C(=O)O [CARNOSINE]
viability at 1000 µM [3]: 54% | Activity [1]: 0% | viability at 1000 µM [4]: 97%

SMILES: N[C@@H](CS)C(=O)O [CYSTEINE]
Activity [1]: 69%

SMILES: NCCCC[C@H](N)C(=O)O [LYSINE]
Activity [1]: 0%

SMILES: N=C(N)NN [PIMAGEDINE]
viability at 1000 µM [3]: 75% | Activity [1]: 85% | viability at 1000 µM [4]: 94% | Activity [2]: 70%

SMILES: Cc1ncc(CO)c(CN)c1O [PYRIDOXAMINE]
viability at 1000 µM [3]: 32% | Activity [1]: 14% | viability at 1000 µM [4]: 92%

Continued, in another order:

Activity [1]: 66% | Activity [2]: 70%
SMILES: NC[C@@H](N)C(=O)N[C@H](Cc1ccccc1)C(=O)O

Activity [1]: 83% | Activity [5]: 83% | Activity [6]: 88% | Activity [7]: 85% | Activity [8]: 88% | Activity [9]: 90% | Activity [10]: 90%
SMILES: CC(C)C[C@H](NC(=O)[C@H](N)CN)C(=O)O

Activity [1]: 91%
SMILES: CCCC[C@H](NC(=O)[C@H](N)CN)C(=O)O

Activity [1]: 98% | Activity [2]: 20%
SMILES: NCC(N)C(=O)O (stereo not given)

Activity [1]: 61%
SMILES: NC[C@@H](N)C(=O)N[C@H](CC(=O)O)C(=O)O

Activity [1]: 84%
SMILES: CC(C)C[C@@H](NC(=O)[C@H](N)CN)C(=O)O

Activity [1]: 67% | Activity [2]: 86%
SMILES: NC[C@H](N)C(=O)NCC(=O)O (H-[Dap]-Gly-OH)
viability at 1000 µM [3]: 54% | viability at 1000 µM [4]: 57%

Activity [1]: 75% | Activity [2]: 91%
SMILES: CC[C@H](C)[C@H](NC(=O)[C@@H](N)CN)C(=O)O (H-[Dap]-Ile-OH)
viability at 1000 µM [3]: 79% | viability at 1000 µM [4]: 86%

Activity [1]: 77%
SMILES: NC[C@H](N)C(=O)N1CCC[C@H]1C(=O)O (H-[Dap]-Pro-OH)

Activity [1]: 53%
SMILES: NC[C@@H](N)C(=O)NC(Cc1ccc(F)cc1)C(=O)O (mixture of isomers)

Activity [1]: 74%
SMILES: CCCCCCCCCCCCCCCCOC(=O)[C@H](CC(C)C)NC(=O)C(N)CN (single isomer, unassigned)
viability at 1000 µM [3]: 33% | viability at 1000 µM [4]: 23%

Activity [1]: 11%
SMILES: CN(C)C(=N)N=C(N)N [METFORMIN]
viability at 1000 µM [3]: 53% | viability at 1000 µM [4]: 84%
